Results: paper PMC4618649 (Pharmacology Research & Perspectives, 2015)
Read-outs that look alike come from different tables or passages of the source.

How the values were obtained:
[1] = Substrate depletion in human liver microsomes; assay type: in vitro ADME; conditions: both, human, human liver microsomes
[2] = system: Human liver microsomes (HLMs); test: Substrate depletion in human liver microsomes; assay type: in vitro ADME; conditions: largest k calculated, used to approximate first-order conditions; HLMs 0.25 mg/mL
CYP2C8 (rCYP2C8) = target: T1, CYP2C8 (rCYP2C8) (Homo sapiens, UniProt P10632); test: Substrate depletion by human recombinant CYP2C8; assay type: in vitro ADME; conditions: human, recombinant CYP2C8 Supersomes (insect cell microsomes)
T1 sequence (P10632 1-490): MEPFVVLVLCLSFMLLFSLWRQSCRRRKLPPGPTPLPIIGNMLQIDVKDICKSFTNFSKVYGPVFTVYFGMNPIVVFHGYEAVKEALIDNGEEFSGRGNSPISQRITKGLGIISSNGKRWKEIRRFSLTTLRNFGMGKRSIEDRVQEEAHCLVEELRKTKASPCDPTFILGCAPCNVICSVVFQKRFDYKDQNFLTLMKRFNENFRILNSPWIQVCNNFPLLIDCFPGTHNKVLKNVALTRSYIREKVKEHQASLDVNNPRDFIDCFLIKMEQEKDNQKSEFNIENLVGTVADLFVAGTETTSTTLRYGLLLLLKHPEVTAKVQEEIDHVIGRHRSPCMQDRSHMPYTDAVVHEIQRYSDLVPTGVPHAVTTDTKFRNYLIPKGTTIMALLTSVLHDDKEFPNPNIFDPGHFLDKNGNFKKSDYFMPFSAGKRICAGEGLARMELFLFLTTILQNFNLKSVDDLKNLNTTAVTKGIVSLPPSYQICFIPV
Procedure, shortened: (§1)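 Human recombinant CYPs were insect-cell microsomes, with CYPb5 co-expressed if available, plus a no-CYP membrane control. Test compound (30 or 300 nmol/L) was incubated with matrix (0.25 mg/mL) and buffer. NADPH (1 mmol/L) started the reaction, and acetonitrile with internal standard stopped it after 5 or 30 min. CLint came from −kdep and the amount of rCYP, scaled to HLM by relative activity factor.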

rCYP2C8 = target: T2, rCYP2C8 (Homo sapiens, UniProt P10632); test: Substrate depletion by human recombinant CYP2C8; assay type: in vitro ADME; conditions: rCYP2C8
T2 sequence (P10632 1-490): T1 sequence (P10632 1-490)
Procedure, shortened: as §1

CYP3A (rCYP3A4) = CYP3A (rCYP3A4) (Homo sapiens, UniProt P08684); test: Substrate depletion by human recombinant CYP3A4; assay type: in vitro ADME
Procedure, shortened: as §1

[3] = assay type: in vivo, human; conditions: for % AUC(tlast–∞): geometric mean (range)
Procedure, shortened: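 Five healthy males received a single oral 100 mg dose containing ~100 μCi 14C-label, with blood sampled to 192 h. Plasma parent was measured by LC/MS/MS (range 1–1000 ng/mL). Total radioactivity was counted by liquid scintillation, directly in plasma and after combustion for whole blood. Parameters were derived noncompartmentally. Adverse events were recorded.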

[4] = Phase 1 disposition study: excretion and mass balance; assay type: in vivo, human
Procedure, shortened: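 Five healthy males received a single oral 100 mg dose containing ~100 μCi 14C-label. Urine and feces were collected to 216 h, and expired air at selected times to 48 h for 14CO2. Radioactivity was counted by liquid scintillation, either directly (urine, expired air) or after combustion (feces). Cumulative fraction of dose was summed over collection periods.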

[5] = Phase 1 disposition study: metabolite radioprofiling in plasma and feces; assay type: in vivo, human; conditions: for Percent dose mean excreted in feces: single oral 100 mg 14C-evacetrapib
Procedure, shortened: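 Samples came from five healthy males after a single oral 100 mg dose (~100 μCi 14C). Plasma, feces and urine were extracted, dried and reconstituted in DMSO/acetonitrile/10 mmol/L ammonium acetate (1:3:3). Metabolites were separated by HPLC, and fractions were counted to build radiochromatograms. Structures were identified by LC/MS and LC/MS/MS (ion trap, plus Orbitrap accurate mass) in positive ion mode.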

[6] = Phase 1 DDI study with ketoconazole in healthy subjects; assay type: in vivo, human; conditions: for Ratio of geometric LS means, AUC(0–∞), evacetrapib + ketoconazole versus evacetrapib (90% CI) / Ratio of geometric LS means, Cmax, evacetrapib + ketoconazole versus evacetrapib (90% CI): 100 mg evacetrapib, 400 mg ketoconazole daily; for CL/F: geometric mean (% CV)
Procedure, shortened: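 Twelve fasted healthy adults of both sexes (18–65 y, BMI 18–32 kg/m2) took part in a fixed-sequence study. Period 1 was a single oral 100 mg of test compound, sampled predose to 168 h. After a ≥14-day washout, Period 2 was ketoconazole 400 mg daily for 14 days with 100 mg test compound on Day 5, sampled for 240 h. Plasma LC/MS/MS range was 1–1000 ng/mL. Analysis was noncompartmental, with log ANOVA (treatment fixed, subject random) and 90% CIs; tmax was compared by Wilcoxon test. Adverse events were recorded.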

[7] = Phase 1 DDI study with gemfibrozil in healthy subjects; assay type: in vivo, human; conditions: for Ratio of geometric LS means, AUC(0–τ), evacetrapib + gemfibrozil versus evacetrapib (90% CI) / Ratio of geometric LS means, Cmax, evacetrapib + gemfibrozil versus evacetrapib (90% CI): 130 mg QD, 600 mg gemfibrozil BID
[8] = ref Mantlo and Escribano [2014]; Cannady 2013; cited from earlier work
[9] = ref Mantlo and Escribano [2014]; Cannady 2013; cited from earlier work; remark: listed apart in the source
[10] = patients with dyslipidemia, alone or with statins; ref Nicholls et al. [2011]; cited from earlier work
[11] = male, human, plasma, oral, 100 mg
[12] = both, human, plasma, oral, 100 mg
[13] = both, human, plasma, oral, 400 mg
[14] = both, human, plasma, oral, 130 mg

CYP3A (rCYP3A4), sequence (P08684 whole entry): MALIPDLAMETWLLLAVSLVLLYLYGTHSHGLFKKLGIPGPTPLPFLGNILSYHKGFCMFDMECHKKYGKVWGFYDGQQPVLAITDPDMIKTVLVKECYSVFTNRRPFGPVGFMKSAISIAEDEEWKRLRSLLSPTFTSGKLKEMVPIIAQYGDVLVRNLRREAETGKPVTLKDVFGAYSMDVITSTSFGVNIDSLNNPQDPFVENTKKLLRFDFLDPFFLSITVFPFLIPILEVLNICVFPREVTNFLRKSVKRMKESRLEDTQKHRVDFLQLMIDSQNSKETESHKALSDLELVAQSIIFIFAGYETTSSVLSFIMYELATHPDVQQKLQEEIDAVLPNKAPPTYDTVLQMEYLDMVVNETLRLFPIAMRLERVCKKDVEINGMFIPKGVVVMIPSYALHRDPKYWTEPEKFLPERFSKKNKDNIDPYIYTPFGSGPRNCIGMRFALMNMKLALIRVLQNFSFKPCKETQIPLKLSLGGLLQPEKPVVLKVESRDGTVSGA

SMILES: Cc1cc(C)c2c(c1)[C@@H](N(Cc1cc(C(F)(F)F)cc(C(F)(F)F)c1)c1nnn(C)n1)CCCN2C[C@H]1CC[C@H](C(=O)O)CC1 [evacetrapib]
- microsomal CLint [1]: 138 µL/min/mg
- substrate depletion rate constant k in HLMs [2]: 0.0345 min⁻¹
- microsomal CLint (CYP2C8 (rCYP2C8)): 19.9 µL/min/mg
- CLint (rCYP2C8): 0.712 μL × min^−1 × pmol CYP^−1
- −kdep (rCYP2C8): 0.000707 s⁻¹
- microsomal CLint (CYP3A (rCYP3A4); human, recombinant CYP3A4 Supersomes (insect cell microsomes)): 186 µL/min/mg
- CLint (CYP3A (rCYP3A4); rCYP3A4 representing CYP3A): 4.257 μL × min^−1 × pmol CYP^−1
- −kdep (CYP3A (rCYP3A4); rCYP3A4 representing CYP3A): 0.002608 s⁻¹
- Average (%) of total radioactivity attributed to evacetrapib ([3]; based on AUC(0–36), plasma): 66%
- Average (%) of total radioactivity attributed to evacetrapib ([3]; based on AUC(0–∞), plasma): 52%
- Average (%) of total radioactivity attributed to evacetrapib ([3]; based on Cmax, plasma): 82%
- % AUC(tlast–∞) ([3]; blood total radioactivity, N = 4): 21 (18–24) ^2%
- association of evacetrapib-related material with red blood cells ([3]; from blood-to-plasma radioactivity ratios and hematocrit): negligible
- AUC(0-t) [3, 11]: 6250 ng·h/mL
- Cmax [3, 11]: 777 ng/mL
- Vd/F [3, 11]: 564 L
- half-life [3, 11]: 32.3 h
- AUC(0-inf) ([3]; male, human, plasma, po, 100 mg): 8250 ng·h/mL
- CL/F ([3]; plasma evacetrapib, geometric mean (CV)): 12.1 (20) L/h
- % AUC(tlast–∞) ([3]; plasma evacetrapib): 1 (0–4) %
- % AUC(tlast–∞) ([3]; plasma total radioactivity): 19 (13–26) %
- treatment-emergent adverse events (TEAEs) reported ([3]; reported by 2 of 5 subjects, single 100-mg dose): 5
- AEs related to evacetrapib as judged by the investigator ([3]; single 100-mg dose): Three
- severity of all AEs ([3]; single 100-mg dose): mild
- dose excreted in feces ([4]; mean (±SD), up to 216 h): 93.1 % of the dose
- dose excreted in urine ([4]; mean (±SD), up to 216 h): 2.30 % of the dose
- levels of radioactivity in expired air ([4]; samples up to 48 h): negligible
- radioactive peaks in plasma ([5]; 24-h plasma samples, detected in only 3 subjects): only quantifiable radioactive peak
- dose eliminated via CYP-mediated (oxidative) metabolism ([5]; from fecal metabolites): Approximately 70%
- Dose eliminated in the select feces through 192 h postdose ([5]; percent dose mean): 89.86%
- Percent dose mean excreted in feces [5]: 17 % of the dose
- Percent dose mean excreted in feces ([5]; listed as Evacetrapib): 16.80 % of the dose
- fraction of evacetrapib eliminated by CYPs ([5]; used in the static model): ~1 For determinations of fm, CYP3A4-mediated metabolism was considered to represent total CPY3A-mediated metabolism AUCi/AUC = 1/(1-fmCYP3A × fraction of evacetrapib eliminated by CYPs) where the fraction of evacetrapib eliminated by CYPs is approximately 0.7.
- Ratio of geometric LS means, AUC(0–∞), evacetrapib + ketoconazole versus evacetrapib (90% CI) [6]: 2.37
- Ratio of geometric LS means, Cmax, evacetrapib + ketoconazole versus evacetrapib (90% CI) [6]: 1.94
- Ratio of geometric LS means, AUC(0–∞), evacetrapib + ketoconazole versus evacetrapib (90% CI) ([6]; listed as Evacetrapib): 2.37 (1.77, 3.18)
- Ratio of geometric LS means, Cmax, evacetrapib + ketoconazole versus evacetrapib (90% CI) ([6]; listed as Evacetrapib): 1.94 (1.39, 2.72)
- AUC(0-inf) [6, 12]: 5260 ng·h/mL
- Cmax [6, 12]: 332 ng/mL
- Tmax [6, 12]: 3 h
- Vd/F [6, 12]: 861 L
- Tmax [6, 13]: 3 h
- Vd/F [6, 13]: 592 L
- half-life [6, 13]: 63.2 h
- TEAEs considered mild ([6]; evacetrapib alone or in combination with ketoconazole): 16
- TEAEs reported ([6]; evacetrapib alone or in combination with ketoconazole, reported by 5 subjects): 18
- CL/F ([6]; evacetrapib alone): 19.0 (51) L/h
- CL/F ([6]; with 400 mg ketoconazole): 8.24 (57) L/h
- difference in median tmax between treatments ([6]; with versus without ketoconazole): no difference
- Ratio of geometric LS means, AUC(0–τ), evacetrapib + gemfibrozil versus evacetrapib (90% CI) [7]: 0.996
- Ratio of geometric LS means, Cmax, evacetrapib + gemfibrozil versus evacetrapib (90% CI) [7]: 1.02
- Ratio of geometric LS means, AUC(0–τ), evacetrapib + gemfibrozil versus evacetrapib (90% CI) ([7]; listed as Evacetrapib): 0.996 (0.922, 1.08)
- Ratio of geometric LS means, Cmax, evacetrapib + gemfibrozil versus evacetrapib (90% CI) ([7]; listed as Evacetrapib): 1.02 (0.933, 1.11)
- AEs considered to be related to the study drug ([7]; 5 of 24 subjects who received evacetrapib alone and/or with gemfibrozil): 10
- Tmax ([7]; both, human, plasma, oral): 3 h
- AUC [7, 14]: 11300 ng·h/mL
- Cmax [7, 14]: 1270 ng/mL
- Tmax [7, 14]: 4 h
- severity of all AEs ([7]; human, in vivo): mild
- AEs reported ([7]; whole study, reported by 12 subjects): 28
- difference in median tmax between treatments ([7]; with versus without gemfibrozil): no significant difference
- drug solubility [8]: poor
- protein binding [9]: high
- HDL-C levels [10]: increased
- LDL-C levels [10]: decreased
- changes in blood pressure, aldosterone, cortisol, or electrolytes [10]: without producing substantial changes

SMILES: CC(=O)N1CCN(c2ccc(OCC3COC(Cn4ccnc4)(c4ccc(Cl)cc4Cl)O3)cc2)CC1 (stereo not shown) [ketoconazole, reference compound]
- TEAEs considered moderate ([6]; reported by subjects who received ketoconazole alone): 2
